From ChEMBL document CHEMBL4513216, “Probing the Open Global Health Chemical Diversity Library for Multistage-Active Starting Points for Next-Generation Antimalarials” (ACS Infect Dis, 2020) come the findings set out here.

A short description of the data set: Toxicity liver stage against HepG2, at 10uM. It counts as cell-based. On the set-up: test concentration 10 uM, cell line HepG2-A16-CD81EGFP. As to conditions: human, HepG2-A16-CD81EGFP cells; read-out: INHIBITION
The gist of the method: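 Uninfected HepG2-A16-CD81EGFP cells, 3 × 10^3 per well, 1536-well, plated on prespotted compound at 10 μM final, parasite-free screening media added to match infected plates; puromycin 10 μM positive, DMSO 0.5% negative; run in parallel with 48 h PbLuc assay at 37 °C, 5% CO2; viability by CellTiter-Glo luminescence, normalized to controls.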
In the case of `CC(C)(C)OC(=O)NC(C)(C)c1noc(Cn2ccnc2)n1`, the cytotoxicity at 10 µM turned out to be 8.73%.

As for `COC(=O)CNC(=O)N1CCN(c2nc3ccccc3n2C)CC1`, the cytotoxicity at 10 µM is -9.46%. Turning to `Nc1c(N2CCCCC2)ncnc1N1CCOCC1`, the cytotoxicity at 10 µM turned out to be 3.66%.

For the compound `Cc1nn(-c2ccc(C(=O)O)cc2)c2c1C(CC(C)C)SCC(=O)N2` (configuration not stated), the cytotoxicity at 10 µM was -2.43%.

Consider `COCCNC(=O)Cn1cc(OCc2ccccc2F)c(=O)cc1CO`, for which the cytotoxicity at 10 µM was -173%. As for `Cc1nc(C)c(C(=O)Nc2cc(N3CCC(C)CC3)ncn2)s1`, the cytotoxicity at 10 µM is -8.11%.

As to `CN(C)C(=O)NCc1ncn2c1CN(S(C)(=O)=O)CCC2`, the cytotoxicity at 10 µM is 11%. For `O=C(c1nc2c(s1)CCCN2CC1CC1)N1CCCC1` the value was 15.2%.

Consider `O=C(Cc1cccs1)N1CCC2(CCCN(CC3CCOCC3)C2)C1` (configuration not stated), for which the cytotoxicity at 10 µM is -144%. For `CCCS(=O)(=O)N1CCC2(CC1)CN(C(=O)N(C)C)c1ccccc12` the value was -108%; for `COc1ncnc2c1CCN(Cc1cccc(C)n1)CC2`, -146%.

For `CC(=O)c1nn(-c2ccccc2)c(C)c1C(C)=O`, the cytotoxicity at 10 µM was found to be 2.27%. Regarding `O=C(C1CCOC1)N1CC[C@@H](O)[C@@H]1Cc1ccccc1` (some centres not stated), the cytotoxicity at 10 µM turned out to be 9.34%.

For `COC(=O)C1=NOC(Cc2cc(OC)c3c(c2)OCO3)C1` (configuration not stated), the cytotoxicity at 10 µM came out at 5.82%. `COc1ccccc1OCCN(C)Cc1c(C2CC2)[nH]c2ncccc12`: the cytotoxicity at 10 µM came to 5.62%. Turning to `CCc1c(C)nc2cc(-c3nccn3C)nn2c1N1CCCC(CO)C1` (configuration not stated), the cytotoxicity at 10 µM was determined as 3.06%. For `COc1ccc2nc(C3CC3)cc(C(=O)NCc3ncnn3C)c2c1` the value was -8.06%; for `COc1ccccc1OCc1nc(C(C)C)no1`, 14%; for `CN(Cc1nnc2ccccn12)C(=O)CC1CCCCC1`, 13.7%.

On to `Cn1c(NCc2ccc(C(N)=O)cc2)nc2cc(Cl)ccc21`, for which the cytotoxicity at 10 µM was determined as 1.42%. To `Cc1cc(C)n2c(CNCc3ccc(OC(F)F)cc3)cnc2n1` belongs -145%; to `CCOCC(=O)Nc1cc(-c2cccc(F)c2F)n[nH]1`, 0.107%. For `Cc1noc(C)c1C(=O)N(C)C(C)c1ccc(S(C)(=O)=O)cc1` (configuration not stated) the value was 4.96%; for `CCN(CC)C(=O)N1CCOCC1c1c(C)nn(C)c1C` (configuration not stated), 11.3%.

In the case of `Cn1cc(NS(=O)(=O)CC2CCCCO2)cn1` (configuration not stated), the cytotoxicity at 10 µM is -5.41%. Consider `CC(C)(C)OCCN1CCCC1c1nc(Cc2ccc(F)cc2)no1` (configuration not stated), for which the cytotoxicity at 10 µM was -7.1%. Consider `CC(CCc1ccccc1F)C(=O)NS(=O)(=O)CC1CC1` (configuration not stated), for which the cytotoxicity at 10 µM is -5.36%. For `CC(C)NC(=O)CCNC(=O)c1cnc(Cc2ccc(F)cc2)s1` the value was 2.87%; for `CCN(C(=O)CSc1ccc(C(F)(F)F)cn1)C1CC1`, 7.77%; for `CN(C)CCN(Cc1ccc(Cl)cc1)C(=O)c1ccncc1`, 7.99%. On to `COc1cc(NC(=O)c2ccc(Cl)cc2F)c(C(=O)N(C)C)cc1OC`, for which the cytotoxicity at 10 µM is -18.9%. For `CC(CN1CCCC1=O)NC(=O)c1cc(-c2cccc(Cl)c2)no1` (configuration not stated), the cytotoxicity at 10 µM worked out at 5.75%.

`COC(=O)c1ccc(S(=O)(=O)N(C)CC(N)=O)c(Cl)c1`: the cytotoxicity at 10 µM is -1.65%. With `CC(C)(C)c1nc(CN(CCC2CCCCC2)CC(N)=O)no1`, the cytotoxicity at 10 µM is -3.08%. To `Cc1nc(C2CCCCC2)sc1C(=O)O` belongs 15%. To `Cc1noc(OCCOc2cccc(C#N)c2)n1` belongs 0.63%; to `CC(CCS(C)(=O)=O)NC(=O)NCc1ccc2c(c1)CCC2` (configuration not stated), -143%.

Regarding `CC1CCC(O)(CN2CCN(CCNC(=O)C3CCC3)CC2)CC1` (configuration not stated), the cytotoxicity at 10 µM was -0.118%. As to `O=C(C1CCCN1S(=O)(=O)C1CCCC1)N1CCSCC1` (configuration not stated), the cytotoxicity at 10 µM amounted to 4.71%. To `Cc1nccn1-c1ccc(CNC(=O)c2ccc[nH]2)cn1` belongs -14.2%; to `CC(C)NC(=O)CCCn1cnc2ccccc2c1=O`, 15.2%; to `COc1cccc(C2CN(CCc3ccncc3)CCO2)c1` (configuration not stated), -10.1%. With `Cc1noc(COCC(=O)Nc2ccc(Br)c(C)n2)n1`, the cytotoxicity at 10 µM stood at 6.19%. For `COc1cc(N2CCC3(CC2)OCC(=O)NC3C)ncn1` (configuration not stated) the value was 1.95%; for `CCOC1COC2(CCN(c3ncc(C)cn3)CC2)C1` (configuration not stated), 7.21%. Turning to `O=C(c1ccncc1)N1C[C@@H](OCc2cccnc2)[C@H]2OCCC[C@H]21`, the cytotoxicity at 10 µM was 0.866%. For `Cc1cc(C(=O)N2CCCCC2c2nc3cc(F)ccc3[nH]2)nn1C` (configuration not stated), the cytotoxicity at 10 µM was determined as 4.42%. As to `Cc1ccc(-c2ccnc(NC(C)c3n[nH]c(=O)[nH]3)n2)c(C)n1` (configuration not stated), the cytotoxicity at 10 µM came out at 1.33%. In the case of `CCS(=O)(=O)c1ncc(CN(C)Cc2cccc(OC)c2)n1CCOC`, the cytotoxicity at 10 µM is -0.636%. For `Cc1cc(C(=O)N2CC[C@H](N3CCOCC3)[C@H](CCCO)C2)c(C)n1C` the value was -138%; for `Cc1ccc(NC(=O)CN[C@H](C(N)=O)C(C)C)cc1F`, 11%; for `O=C(c1sccc1Cl)N1CCC(Cn2cc(CO)nn2)CC1`, -7.12%. Regarding `CC(C)[C@]1(O)CN(C(=O)COCC(N)=O)C[C@H]1C`, the cytotoxicity at 10 µM came out at 7.37%. Take `Cn1cc(C(=O)N2CCCC(C(=O)CCc3ccccc3)C2)cn1` (configuration not stated): the cytotoxicity at 10 µM was -5.16%. To `O=C(NCC(F)(F)F)C1CCC(=O)N(C2CCCC2)C1` (configuration not stated) belongs -8.77%; to `Cc1nn(C)c2nc(NC3CCNCC3)sc12`, -10.4%.

`Cc1cc(CN2CCC(CNC(=O)CN3CCCCCC3)C2)[nH]n1` (configuration not stated): the cytotoxicity at 10 µM is -131%. For `COc1cccc2c1OCC(C(=O)N1CCC(NS(C)(=O)=O)CC1)C2` (configuration not stated) the value was 1.49%; for `Cc1n[nH]c(C)c1CCC(=O)N1CCc2c(nc[nH]c2=O)C1`, -5%. For `CN(C)CCNC(=O)c1cnc2c(c1)nc(-c1ccccc1Cl)n2C` the value was 10.6%.

As for `Cc1ccc([C@@H]2CN(S(=O)(=O)c3cccs3)C[C@H]2N(C)C)cc1`, the cytotoxicity at 10 µM was -3.12%. Consider `CCC(=O)N(C)C1CCN(Cc2ncc(C)c(OC)c2C)CC1`, for which the cytotoxicity at 10 µM was -9.86%. For `CCc1nc(C2CCCN2C(=O)c2ccoc2C)no1` (configuration not stated) the value was -11.6%.

As for `O=C(CN1CCC(c2ccnn2CCO)CC1)NCc1cccs1`, the cytotoxicity at 10 µM is -10.4%. For `CCCc1cc(C(=O)N2CCCC(n3ccnc3C)C2)[nH]n1` (configuration not stated) the value was -15.6%; for `Cc1ccn(-c2ccc(C(=O)N3CCCC(C(N)=O)C3)cc2)n1` (configuration not stated), -5.38%.

For `COCC(=O)N1CCC2(CCN(Cc3ccc(C)cc3)CC2)CC1`, the cytotoxicity at 10 µM came to 6.68%.

For the compound `COCCN1C(=O)CC[C@@H]2[C@@H]1CCN2Cc1c(C)noc1C`, the cytotoxicity at 10 µM is 6.57%. In the case of `CNC(=O)[C@H]1C[C@H]2OCC[C@H]2N(CC2CCOCC2)C1`, the cytotoxicity at 10 µM stood at 6.46%. Regarding `COc1cc(N2CCC3(CCCN(C(=O)c4cnccn4)C3)C2)ncn1` (configuration not stated), the cytotoxicity at 10 µM is -2.48%.

As to `COCCN1CCO[C@@H]2CN(C(=O)Cc3cccc(F)c3)CC[C@@H]2C1`, the cytotoxicity at 10 µM came out at 5.95%. With `CC(C)CCN1C[C@@H]2C[C@H](C(=O)N3CCCC3)[C@H](C1)O2`, the cytotoxicity at 10 µM came out at 4.82%.
